Rows were chosen to be rich in hits. Some 2% of all compounds tested hit in one or more screens of this group.
NTR1 agonist = agonists of human NTR1, primary screen, imaging, U2OS cells, beta-arrestin-GFP, high content; 0.17% of 330,000 active; AID 493036, 2011; NTR1-U2OS beta-arrestin-GFP spot imaging, agonist mode; activation, % at 20 µM;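 active = activation at or above 40% of the spot to cytoplasm intensity ratio, with at least 20 cells analyzed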;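 also: 0% = DMSO without peptide and 100% = 100 nM NTR1 peptide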
CAL PDZ FP-1 = CAL PDZ peptide-binding inhibitors, primary screen, biochemical, fluorescence polarization, Cer-tagged CAL PDZ, HTS. Golgi-associated PDZ and coiled-coil motif-containing protein (Homo sapiens), Q9HD26. purified CAL PDZ, TMR-peptide fluorescence polarization, 1 h. inhibition, % at 20 µM. 0.02% of 330,000 active;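 active = highest replicate inhibition of at least 40%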;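 also: plate controls were DMSO neutral control wells for no effect and unlabeled competitor peptide control wells for full effect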
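Test system: purified CerCALP PDZ construct; Compound dosing: one concentration, 20 µM compound; Also added: TMR-labelled reporter peptide T*-PRC34 bound in PDZ groove; Read-out: inhibition from polarization loss; Controls: unlabelled peptide and DMSO controls; Signal: FP readout, S and P plane fluorescence; Incubation: 1 h at RT.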
PKA-R2B act = activators of PKA-R2B holoenzyme, primary screen, biochemical, fluorescence polarization, Cy5-IP20, human | activation, % at 11.4 µM | PKA-R2B holoenzyme dissociation; R2B truncated from residue 108, S112A mutant; 0% DMSO only, 100% 113 µM cGMP | 0.079% of 340,000 active;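 active = activation above a cutoff set at the mean over all compounds plus 3 SD, cut at about 18% in these data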;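 also: higher means more holoenzyme dissociation and a rise in polarization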
Target sequence (P31323 whole entry, looked up, other chains not shown, the tested form may be a part): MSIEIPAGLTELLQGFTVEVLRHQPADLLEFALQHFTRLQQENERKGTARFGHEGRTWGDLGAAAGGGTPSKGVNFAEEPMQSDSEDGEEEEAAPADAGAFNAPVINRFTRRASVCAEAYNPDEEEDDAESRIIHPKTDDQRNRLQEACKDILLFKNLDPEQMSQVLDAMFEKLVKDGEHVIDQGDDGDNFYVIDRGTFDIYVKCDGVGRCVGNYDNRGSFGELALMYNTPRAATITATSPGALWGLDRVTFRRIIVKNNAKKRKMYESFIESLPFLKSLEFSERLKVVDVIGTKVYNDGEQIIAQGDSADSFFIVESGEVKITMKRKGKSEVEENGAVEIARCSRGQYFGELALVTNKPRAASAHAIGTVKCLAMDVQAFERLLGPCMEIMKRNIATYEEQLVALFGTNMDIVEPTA
PKA-R1A act = activators of PKA-R1A holoenzyme, primary screen, biochemical, fluorescence polarization, Cy5-IP20, bovine R1A, mouse PKAc | cAMP-dependent protein kinase type I-alpha regulatory subunit (Bos taurus) + … | PKA-R1A dissociation; scaled: DMSO 0%, 113 µM cGMP 100% | activation, % at 11.4 µM | 0.083% of 340,000 active | AID 504707, 2011;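 active = percent activation above the mean of all tested compounds plus 3 SD, cut at about 19% in these data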;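 also: higher means more PKAc released from R1A so a rise in polarization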
dFosB act-1 = activators of delta FosB homodimer, primary screen, biochemical, fluorescence polarization, TAMRA-CDK5 oligo, single point; activation, % at 25 µM; 0.99% of 340,000 active; Protein FosB (Mus musculus), P13346; purified delta FosB; percent of positive-control signal above neutral wells;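 active = mean activation above about 17%, with every replicate also reaching it, limit read from the data, passing the limit was not always enough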
CAL PDZ FP-2 = untagged CAL PDZ binding inhibitors, primary screen, biochemical, fluorescence polarization, HTS; inhibition, % at 24.9 µM; purified CAL PDZ, TMR-peptide fluorescence polarization, 1 h; AID 602252, 2012; 0.92% of 300,000 active;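 active = mean inhibition of at least 30% with at least half of replicates also reaching 30%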;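 also: 0% = DMSO neutral control and 100% = excess unlabeled competitor peptide PRC23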
dFosB act-2 = activators of mouse delta FosB DNA binding, confirmation, biochemical, fluorescence polarization, TAMRA-CDK5 oligo, cherry-picked samples; shares compounds with dFosB act-1; purified delta FosB; normalised: neutral wells 0, positive control 100; activation, % at 24.9 µM; 2,400 tested, under 10 active; AID 588690, 2011;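 active = highest replicate activation at or above 34% and every replicate reaching that threshold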;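 also: higher polarization means more probe DNA bound by delta FosB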
* marks the source's active call; other numbers are inactive results; ? = inconclusive; nt = no result given.

SMILES	NTR1 agonist	CAL PDZ FP-1	PKA-R2B act	PKA-R1A act	dFosB act-1	CAL PDZ FP-2	dFosB act-2
CC(NS(=O)(=O)c1ccc(Br)cc1)C(=O)NCc1ccc2c(c1)OCO2 (centres undefined)	1	0	5	6	-3	0	nt
Cc1ccc(CNC(=O)CCCn2c(=O)c3ccccc3n(CC(=O)NC3CCCC3)c2=O)cc1	-1	1	-2	-4	27*	-1	-2
COc1ccc(C2c3c(ncn(Cc4ccco4)c3=N)Oc3ccc4ccccc4c32)cc1 (centres undefined)	6	-2	-6	-3	45*	-4	-1
O=C(CN1CCCCC1)Nc1c2c(nc3ccccc13)N(c1ccccc1)CC2	3	1	-15	4	56*	nt	-1
Cc1ccccc1Cn1c(=O)n(CCC(=O)NCc2ccc3c(c2)OCO3)c(=O)c2ccccc21	6	-1	1	2	60*	10	-1
O=C(CN(Cc1ccc(Cl)cc1)C(=O)CN1C(=O)COc2ccccc21)NC1CCCC1	12	-3	-2	-12	29*	nt	8
COC(=O)C(C)SC1=N/C(=C/c2ccc(-n3cncn3)cc2)C(=O)N1 (centres undefined)	-1	-2	-8	0	13	-5	nt
CC(C)(C)C(=O)Nc1nc2c(s1)CN(Cc1ccccc1)CC2	0	0	-13	-1	4	-3	nt
S=c1[nH]nc(C(c2ccccc2)C2CCCCC2)o1 (centres undefined)	1	-4	1	-6	-2	-5	nt
CCc1cc2cc3c(cc2nc1SCC(=O)Nc1c[nH]c(=O)[nH]c1=O)OCO3	5	0	4	8	70*	-4	-6
CCOC(=O)C1C(=O)CC(=O)C(C(=O)OCC)C1c1ccc(O)cc1 (centres undefined)	nt	nt	-7	8	nt	nt	nt
O=C(NCc1ccccc1)NC12CC3CC(CC(C3)C1)C2	0	0	-9	-3	-3	2	nt
O=C(c1ccc(NC(=S)NCc2ccc(Cl)cc2)cc1)N1CCCCC1	4	0	-4	1	30*	nt	1
CCOc1ccc(NC(=O)c2cn(-c3ccc(OCC)cc3)c(=O)c3cc(OC)c(OC)cc23)cc1	0	-2	-5	-3	20*	nt	1
CCOc1ccc(CC(=O)Nc2c(C(=O)Nc3ccccc3)oc3ccccc23)cc1OCC	1	-1	2	-8	27*	-5	2
O=C(COc1ccc2ccccc2c1)NC1=NCCS1	-1	-2	-11	4	54*	nt	7
O=C(Nc1ccc(Br)cn1)c1ccc2nccnc2c1	3	nt	10	3	43*	2	0
Cc1cc(C)c(NC(=O)Cn2nnc(C(=O)NCc3ccc4c(c3)OCO4)c2N)c(C)c1	-1	-2	-8	-3	75*	-3	0
O=c1c(Cc2ccccc2)c(O)ccn1Cc1ccc2c(c1)OCO2	-1	-1	-4	-10	37*	nt	6
CC(=O)Nc1ccc(SCCN2CC[C@@H](C(C)(C)C)CCC2=O)cc1	5	-1	9	-2	-6	-1	nt
Cc1nc2c(sc(=S)n2Cc2ccco2)c(=O)n1CC(=O)Nc1ccccc1	3	-1	0	10	34*	-3	1
COc1ccc(OCC(=O)Nc2nc3cc4c(cc3s2)OCCO4)cc1	2	-1	-6	0	47*	-4	0
Cc1cccc(-c2ccc3c(c2)C2CC3CCN2C(=O)OCc2ccccc2)c1 (centres undefined)	nt	0	-7	-4	-6	-5	nt
COc1ccc(-n2c(=S)[nH]c3cc(C(=O)Nc4ccc(OC)c(OC)c4)ccc3c2=O)cc1	nt	-1	14	-1	127*	-5	1
NS(=O)(=O)c1ccc(CCNC(=O)CCCCCn2c(=S)[nH]c3ccc(Br)cc3c2=O)cc1	2	-2	6	2	49*	-5	10
SMILES	NTR1 agonist	CAL PDZ FP-1	PKA-R2B act	PKA-R1A act	dFosB act-1	CAL PDZ FP-2	dFosB act-2
COc1cc2[nH]c(=S)nc(NCc3cccc(Cl)c3)c2cc1OC	2	0	-12	-7	-7	-3	nt
Cc1ccccc1N(CC(=O)NCCc1ccccc1)C(=O)c1csnn1	0	-1	1	-3	-12	-3	nt
COc1ccc(/C(C)=N/NC(=O)c2nnn(-c3nonc3N)c2-c2ccccc2)cc1	0	-1	15	-9	30*	-1	7
Cc1cccc(NC(=O)/C(C#N)=C/c2cn(CC(=O)NCc3ccco3)c3ccccc23)c1C	2	-3	-8	-2	37*	-1	0
O=C(O)C(NC(=O)C1CCCN1C(=O)OCc1ccccc1)c1ccccc1 (centres undefined)	1	0	5	3	7	-2	nt
CCOC(=O)c1ccc(NC(=O)CSc2nc(=O)n3cccc(C)c3n2)cc1	2	-4	4	3	29*	11	3
O=C1c2cccc3cccc(c23)C(=O)N1c1ccc2ncccc2c1	7	0	2	0	36*	-2	-1
CCOc1ncccc1C(=O)Nc1cc(S(=O)(=O)N2CCCCC2)ccc1OC	0	-1	1	-12	-12	nt	nt
O=C(N/N=C\c1ccc(CNS(=O)(=O)c2ccc(Cl)cc2)o1)C(=O)Nc1ccc(Oc2ccccc2)cc1	nt	-5	-5	1	4	-1	nt
CCOc1ccc2nc(N(CCN(C)C)C(=O)c3ccc4c(c3)CCCC4)sc2c1	6	-1	-9	-5	30*	-2	0
O=C(Cn1ncc2c3ccccc3n(Cc3cccc(Cl)c3)c2c1=O)NCc1ccccn1	-1	-1	-2	-10	-11	3	nt
CCOc1ccc(Cn2c(=O)sc3ccccc32)cc1	2	2	2	-10	0	-1	nt
Cc1cc(NC(=O)CSc2nnc(CNC(=O)c3c(F)cccc3F)o2)no1	0	-2	-2	1	?	-1	nt
